Source: PubChem
Most compounds without a hit are left out; they make up all but 4.1% or so of the library.
hERG protect: hERG (human) protection from proarrhythmic block; Q12809; CHO-hERG, FluxOR thallium flux, dofetilide IC70 present; activation (rescue from dofetilide block), less the hit threshold, % at 10 µM; 310,000 compounds, 0.51% hits; AID 1511;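 active means activation above the mean of controls blocked by dofetilide plus 5 SD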;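 further: thallium influx through hERG after potassium depolarization seen as dye fluorescence rise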
KCNQ1 block: inhibitors of human KCNQ1 potassium channel; P51787; CHO-K1 KCNQ1, FluxOR thallium flux fluorescence; stronger effect = higher value; B-score at 10 µM; 310,000 compounds, 1.3% hits; AID 2642;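 active means compounds whose thallium flux B-score, printed positive for inhibition, exceeds three library SD while starting fluorescence stays within three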;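 further: channel opened by potassium depolarization with thallium stimulus after 20 min compound exposure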
KCNQ1 pot: human KCNQ1 channel potentiation or activation; 310,000 compounds, 0.35% hits; AID 2648; B-score at 10 µM; P51787; CHO-K1 KCNQ1, thallium flux FluxOR fluorescence; stronger effect = higher value;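 active means fluorescence ratio B-score, a plate-corrected score, at least three library SD, with initial intensity B-score within 5 SD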
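Schedule – 37 °C overnight plating, 90-min dark dye load, 20-min compound pretreatment · System – stable KCNQ1 CHO-K1 line · Probe or stimulus – thallium- and potassium-containing depolarizing buffer · Measured by – kinetic FluxOR fluorescence, 10 s baseline plus 110 s post-stimulus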
KCNK3 block: human KCNK3 channel inhibition, primary screen | B-score at 10 µM | CHO-KCNK3 thallium flux, FluxOR fluorescence; stronger effect = lower value | O14649 | 340,000 compounds, 0.84% hits | AID 602410;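 active means B-score under library mean minus 4 SD, starting fluorescence ratio at most library mean plus 5 SD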;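 further: more negative B-score means stronger inhibition of thallium flux through KCNK3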
Target sequence (O14649 whole entry, looked up): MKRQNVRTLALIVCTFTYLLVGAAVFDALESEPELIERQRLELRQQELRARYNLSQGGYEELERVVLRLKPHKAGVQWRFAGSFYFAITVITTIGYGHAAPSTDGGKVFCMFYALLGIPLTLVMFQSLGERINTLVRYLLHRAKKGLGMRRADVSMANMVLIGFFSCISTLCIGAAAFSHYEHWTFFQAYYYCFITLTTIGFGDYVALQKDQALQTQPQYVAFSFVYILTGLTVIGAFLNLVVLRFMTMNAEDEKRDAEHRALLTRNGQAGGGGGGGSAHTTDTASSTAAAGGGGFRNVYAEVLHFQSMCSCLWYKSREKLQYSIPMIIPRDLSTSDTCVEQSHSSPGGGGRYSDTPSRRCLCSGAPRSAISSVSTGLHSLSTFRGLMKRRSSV
KCC2 mod: modulates chloride dependent transport by human KCC2. Q9H2X9. KCC2 cells, thallium flux FluoZin-2 fluorescence. B-score of Tl+ flux slope (higher = more flux/activation; lower = inhibition) at 10 µM. 190,000 compounds, 2.2% hits;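 active means thallium flux slope and its plate-corrected score both differing from the plate sample mean at a set confidence after two filtering rounds, in either direction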;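 further: slope of fluorescence scaled to starting intensity during 10 to 20 s after thallium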
KCNK9 inh: inhibitors of human KCNK9 two-pore domain potassium channel; HEK293 KCNK9, FluxOR thallium flux fluorescence; stronger effect = lower value; B-score at 10 µM; 310,000 compounds, 1.2% hits;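 active means ratio B-score over 3 SD below the library mean, with starting fluorescence within 5 SD of its mean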;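 further: negative B-score means less thallium flux so channel inhibition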
Target sequence (Q9NPC2 whole entry, looked up, the tested form may be a part): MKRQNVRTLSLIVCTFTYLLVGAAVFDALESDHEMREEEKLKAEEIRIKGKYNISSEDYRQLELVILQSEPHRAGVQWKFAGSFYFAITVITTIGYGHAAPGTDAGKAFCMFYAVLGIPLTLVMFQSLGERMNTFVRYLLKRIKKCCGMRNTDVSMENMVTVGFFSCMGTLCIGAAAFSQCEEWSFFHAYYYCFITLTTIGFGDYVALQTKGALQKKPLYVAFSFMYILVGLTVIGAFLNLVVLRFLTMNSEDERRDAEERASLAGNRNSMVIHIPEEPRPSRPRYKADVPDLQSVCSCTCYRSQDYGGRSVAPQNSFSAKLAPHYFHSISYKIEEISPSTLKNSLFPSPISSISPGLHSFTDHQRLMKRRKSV
KCC2 secondary: confirmation of human KCC2 transport modulators. 3,700 compounds, 15% hits. normalised thallium flux (F/F0 slope) at 10 µM. HEK293-KCC2, thallium flux, FluoZin2 fluorescence; stronger effect = higher value. shares compounds with KCC2 mod;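 active means thallium flux slope above the same plate's solvent-only control mean plus 3 SD; inconclusive means the two replicate wells disagree; inactive means no significant difference from solvent-only control wells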
KCC2 bumet counter: thallium flux despite bumetanide block in KCC2 cells, secondary assay 3; 3,700 compounds, 49% hits; shares compounds with KCC2 mod; normalized thallium flux at 10 µM; HEK293-KCC2 + bumetanide/ouabain, thallium flux FluoZin2; stronger effect = higher value;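 active means thallium entry rate above the same plate's blocked-transporter control wells by more than 3 SD; inconclusive means the two repeat wells disagree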;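 further: raw slope of fluorescence over initial fluorescence between 10 and 20 s after thallium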
KCC2 sec2: KCC2 (human) modulation, second secondary assay; 3,700 compounds, 23% hits; HEK293-KCC2, thallium flux FluoZin2 fluorescence; actives lie on both sides; F/F0 rise rate, 10–20 s post-thallium; shares compounds with KCC2 mod; AID 1715; normalized thallium flux at 10 µM;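 active means thallium flux slope more than 3 SD above or below the plate's solvent-only control mean, mostly below; inconclusive means the two repeat wells disagreed; inactive means no significant shift from solvent-only controls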;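 further: raw slope with 0.1% DMSO as baseline and bumetanide as block control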
HEK293 Tl flux: acts in parental HEK cells, KCC2 counter-screen. shares compounds with KCC2 mod. HEK293 parental cells, thallium flux FluoZin2, ouabain; baseline-ratio fluorescence slope, 10–20 s after thallium. thallium flux rate (normalised fluorescence) at 10 µM. 3,700 compounds, 46% hits;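 active means thallium flux rate significantly above the same plate's solvent-only control wells, beyond their mean plus 3 SD; inconclusive means the two replicate wells gave conflicting results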
KCC2 ouabain: KCC2 (human) modulation, ouabain retest; shares compounds with KCC2 mod; HEK293-KCC2, thallium flux FluoZin2 fluorescence; bidirectional: low = inhibitor, high = activator; raw Tl+ flux slope (below DMSO = inhibition, above = activation) at 10 µM; 3,700 compounds, 48% hits; AID 1717;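 active means thallium flux slope beyond 3 SD from same-plate DMSO control mean in most replicates, usually higher, sometimes lower; inconclusive means repeat tests gave conflicting results; inactive means no significant difference from controls in most replicates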;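 further: slope of initial-normalized fluorescence between seconds 10 and 20 after thallium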
HEK counter2: acts in parental HEK cells, second KCC2 counter-screen; shares compounds with KCC2 mod; HEK293 parental, thallium flux FluoZin-2 fluorescence slope; thallium flux slope at 10 µM; 3,700 compounds, 33% hits; AID 1718;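 active means thallium flux slope above the same plate's solvent-control mean plus 3 SD in both duplicate wells; inconclusive means duplicate wells that disagreed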;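 further: run without ouabain in cells lacking the KCC2 cotransporter; slope of fluorescence scaled to its starting value between 10 and 20 s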
* hit, by the source's call; i = inactive; ? = inconclusive; . = no result given.

SMILES	hERG protect	KCNQ1 block	KCNQ1 pot	KCNK3 block	KCC2 mod	KCNK9 inh	KCC2 secondary	KCC2 bumet counter	KCC2 sec2	HEK293 Tl flux	KCC2 ouabain	HEK counter2
CN1CCC(=NNC(=O)c2cn(-c3ccccc3)nc2-c2ccccc2)CC1	-3.5	i	i	i	-0.0681	i	.	.	.	.	.	.
CC(=O)Nc1cccc2c1C(=O)N(c1ccc(OC(C)=O)cc1)C2=O	-6.9	i	i	i	.	i	.	.	.	.	.	.
Cc1ccc(S(=O)(=O)N(CCC(=O)NCC(c2ccccc2)N(C)C)c2ccccc2)cc1 (configuration not stated)	.	.	.	i	.	.	.	.	.	.	.	.
Cc1csc(NC(=O)CSc2ccc(-c3ccccc3)nn2)n1	-13.2	i	i	i	-5.64*	i	0.0139	0.00507	0.019*	0.00684	0.0131	0.00975
COc1ccc(NC(=O)c2ccc(COc3ccccc3)o2)cc1	-16.1	i	i	i	-4.37*	i	0.0073	0.00481	0.0291	0.00644	?	0.00983
Cc1ccc(NC(=O)COC(=O)C2CC3CCCC(C2)C3=O)c([N+](=O)[O-])c1 (configuration not stated)	.	.	.	i	.	.	.	.	.	.	.	.
O=C(/C=C/c1cccs1)Nc1scc(-c2ccccc2)c1C(=O)O	-15.9	i	i	i	-4.23*	i	0.00804	?	0.0208*	0.00805	0.0135*	0.00999
Cc1ccc(-n2c(=S)[nH]c3c(oc4ccccc43)c2=O)cc1C	-3.4	i	i	i	5.69*	i	0.0171*	0.0398*	0.0297	0.0176*	0.0293*	0.0123*
CCn1ncc(CN2CCCC(CNC(=O)c3ccc(F)cc3)C2)c1C (configuration not stated)	-8.7	i	i	i	-6.17*	i	0.0162	0.00519	0.0282	0.00746	0.0168	0.0106
CCOc1ccc(C(=O)Nc2cccc(C(=O)O)c2)cc1Cl	-7.2	i	i	i	-0.658	i	.	.	.	.	.	.
Cc1cccc(NC(=S)N/N=C/c2ccc3c(c2)OCO3)c1	-6.5	i	i	i	10.2*	i	0.0113	0.0155*	0.0341	0.0277*	0.0271*	?
COc1ccc(NC(=S)NCc2ccc3c(c2)OCO3)cc1	-5.9	i	i	i	-0.648	i	.	.	.	.	.	.
C=CCNC(=O)COC(=O)C1CCN(S(=O)(=O)c2ccc3c(c2)OCCO3)CC1	-1.8	i	i	i	.	i	.	.	.	.	.	.
Cn1c(C(=O)N2CCc3ccccc3C2)cc2c(=O)n3ccccc3nc21	-15.1	i	i	i	.	i	0.00509	0.00626*	0.0273	0.00729	0.0153*	0.0108
O=C1OCCC1Sc1nc2ccccc2c(=O)n1Cc1ccc(F)cc1 (configuration not stated)	9.9*	i	11*	i	38.5*	i	0.0248*	0.139*	?	0.0616*	0.0973*	0.0327*
CCCCn1c(N)c(N(CCOC)C(=O)COC(=O)C(C)Oc2ccc(Cl)cc2)c(=O)[nH]c1=O (configuration not stated)	-15.2	i	i	i	.	i	.	.	.	.	.	.
COc1ccc(Cl)cc1C(=O)NNC(=O)C1COc2ccccc2O1 (configuration not stated)	-16.4	i	i	i	39*	i	0.00989	0.0535*	0.0331	0.0166*	0.043*	0.0116*
O=C1CNC(=S)N1c1nc2ccccc2s1	-6.7	i	i	i	5.31*	i	0.00686	0.0104*	0.0314	0.0106*	0.0212	0.0121*
CNC(=S)N/N=C/c1c(C)nn(-c2ccccc2)c1Cl	-9.9	i	i	i	1.15	i	.	.	.	.	.	.
O=C(c1ccc(S(=O)(=O)N2CCOCC2)cc1)N1CCc2ccccc21	-7.2	i	i	i	.	i	.	.	.	.	.	.
CCOC(=O)C1CCCN(c2c(NCCCN(CC)c3ccccc3)c(=O)c2=O)C1 (configuration not stated)	-4.5	i	i	i	4.57*	i	0.00916	0.00664	0.0292	0.00677	0.05	0.0102
Oc1cc2ccccc2cc1-c1n[nH]c(=S)n1Cc1ccco1	-6.5	i	i	i	8.86*	i	0.00915	0.0226*	0.0298	0.0131*	?	0.00978
CC(C)(C)C1CCc2sc(C(=O)NNC(=O)CCl)cc2C1 (configuration not stated)	-6.8	i	i	i	3.27*	i	0.00713	0.0168*	0.0302	0.0166*	?	0.0141*
CCNC(=S)N=Nc1c(O)[nH]c2ccc(C(C)C)cc12	-7.7	i	i	i	10.3*	i	?	0.0209*	0.0338	0.0222*	0.026*	0.0161*
COc1ccc(NC(=S)Nc2ccc3nsnc3c2)cc1	-13.2	i	i	i	-0.954	i	.	.	.	.	.	.
SMILES	hERG protect	KCNQ1 block	KCNQ1 pot	KCNK3 block	KCC2 mod	KCNK9 inh	KCC2 secondary	KCC2 bumet counter	KCC2 sec2	HEK293 Tl flux	KCC2 ouabain	HEK counter2
CN(CCc1ccccn1)C(=O)c1nn2c(C(F)(F)F)cc(-c3ccco3)nc2c1Cl	-13.2	i	i	i	-5.21*	i	0.00744	0.00507	0.031	0.00737	0.0145*	0.00982
CCC(=O)c1ccc(OCC(=O)Nc2cccc(S(=O)(=O)N(C)c3ccccc3)c2)cc1	.	.	.	i	.	.	.	.	.	.	.	.
Cc1ccc(OCCC(=O)OCC(=O)NC(=O)c2ccccc2)cc1	-10.9	i	i	i	.	i	.	.	.	.	.	.
CC(/C=N/n1c(-c2ccccn2)n[nH]c1=S)=C\c1ccccc1	-9.4	i	i	i	8.38*	i	0.00666	0.0289*	0.0301	0.0129*	?	0.0107
Cc1cc(C(=O)NCc2cc(F)cc3c2OCOC3)nn1C	-7.9	i	i	i	0.643	i	.	.	.	.	.	.
CCOc1ccccc1N1CC(C(=O)Nc2ccc(S(=O)(=O)N3CCCCC3)cc2)CC1=O (configuration not stated)	-17.4	i	i	i	.	i	.	.	.	.	.	.
